Measurements from ChEMBL document CHEMBL1123929, “Investigation of peripheral cholecystokinin receptor heterogeneity by cyclic and related linear analogues of CCK26-33: synthesis and biological properties” (J Med Chem, 1987).
Non-standard residues stand in square brackets, D forms with d. Residues, ends and D or L forms follow the SMILES beside them. *: point of attachment. sY = N[C@@H](Cc1ccc(OS(=O)(=O)O)cc1)C(=O)O; Nle = CCCC[C@H](N)C(=O)O; Boc = CC(C)(C)OC(=O)*

Tests used:
Rattus norvegicus = species on record: Rattus norvegicus; test: Evaluated for agonist activity measured as amylase secretion by rat pancreas; type: functional
Summary of the method: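 Rat pancreas fragments stimulated with peptide (Na salt form). Amylase released into the medium was measured with Phadebas reagent by the Ceska method. EC50 was taken from concentration–response curves. Results are means of three separate experiments, each value in triplicate.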

Cholecystokinin receptor = target: T1, Cholecystokinin receptor (Mus musculus, UniProt O08786+P56481); test: Binding affinity measured by inhibiting [3H]Boc[Nle28,31]CCK27-33 specific binding to Cholecystokinin receptor in mouse brain membranes at a KD concentration of 0.19 nM; type: cell membranes, Membrane
T1 sequence (O08786 whole entry): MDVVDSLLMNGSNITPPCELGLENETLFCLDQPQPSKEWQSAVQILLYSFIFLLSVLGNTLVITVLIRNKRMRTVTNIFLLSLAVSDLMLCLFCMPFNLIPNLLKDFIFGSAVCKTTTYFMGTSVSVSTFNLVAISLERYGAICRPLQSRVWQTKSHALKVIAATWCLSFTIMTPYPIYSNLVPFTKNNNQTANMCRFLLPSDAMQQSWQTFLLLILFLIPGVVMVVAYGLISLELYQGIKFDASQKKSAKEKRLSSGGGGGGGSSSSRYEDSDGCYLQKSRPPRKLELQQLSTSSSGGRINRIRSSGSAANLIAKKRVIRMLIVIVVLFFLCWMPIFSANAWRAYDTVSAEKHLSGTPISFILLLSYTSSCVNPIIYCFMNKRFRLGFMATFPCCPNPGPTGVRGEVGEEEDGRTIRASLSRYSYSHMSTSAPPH
T1 sequence (P56481 whole entry): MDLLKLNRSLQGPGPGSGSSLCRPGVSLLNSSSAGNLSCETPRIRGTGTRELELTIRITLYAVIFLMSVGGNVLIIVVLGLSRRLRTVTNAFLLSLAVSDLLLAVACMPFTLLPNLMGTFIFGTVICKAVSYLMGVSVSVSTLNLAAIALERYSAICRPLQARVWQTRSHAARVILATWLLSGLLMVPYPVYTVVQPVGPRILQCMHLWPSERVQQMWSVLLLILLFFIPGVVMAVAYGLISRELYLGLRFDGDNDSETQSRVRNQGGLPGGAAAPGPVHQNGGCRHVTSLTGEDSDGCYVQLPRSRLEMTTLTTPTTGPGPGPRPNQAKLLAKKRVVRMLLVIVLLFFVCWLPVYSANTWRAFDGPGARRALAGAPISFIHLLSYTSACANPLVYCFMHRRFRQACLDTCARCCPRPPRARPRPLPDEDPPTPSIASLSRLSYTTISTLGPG

[1] = target: T2, Cholecystokinin receptor type A (Rattus norvegicus, UniProt P30551); test: Evaluated for binding affinity measured by inhibiting [3H]Boc[Nle28,31]CCK27-33 specific binding to Cholecystokinin receptor in rat pancreas membranes at a KD concentration of 4.4 nM; type: cell membranes, Membrane
T2 sequence (P30551 whole entry): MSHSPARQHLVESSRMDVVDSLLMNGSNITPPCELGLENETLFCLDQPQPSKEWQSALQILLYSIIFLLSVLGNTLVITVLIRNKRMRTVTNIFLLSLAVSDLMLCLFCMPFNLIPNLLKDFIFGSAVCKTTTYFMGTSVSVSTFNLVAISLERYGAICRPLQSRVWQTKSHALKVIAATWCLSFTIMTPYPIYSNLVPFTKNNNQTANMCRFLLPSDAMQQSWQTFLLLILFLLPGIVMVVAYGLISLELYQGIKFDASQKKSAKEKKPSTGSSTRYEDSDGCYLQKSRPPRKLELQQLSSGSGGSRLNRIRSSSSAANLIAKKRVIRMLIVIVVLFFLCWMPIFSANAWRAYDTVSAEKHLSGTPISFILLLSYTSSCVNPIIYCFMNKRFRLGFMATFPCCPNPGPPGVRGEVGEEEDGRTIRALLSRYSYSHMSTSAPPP

Cavia porcellus [2] = species on record: Cavia porcellus; test: Evaluated for contractile activities of guinea pig ileum for antagonistic activity (contraction induced by 3, 10e -9M of CCK-8); type: functional
Summary of the method: (§1)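 Isolated guinea pig ileum contraction by the Hutchinson and Dockray method, with atropine present (1.5 mg/L). Agonism was tested by direct contraction. Antagonism was tested against contraction evoked by 3 × 10⁻⁹ M CCK8. Peptides were used as Na salts. Values are mean ± SEM of three separate experiments.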

Cavia porcellus [3] = species on record: Cavia porcellus; test: Evaluated for contractile activities of guinea pig ileum for agonistic activity; type: functional; summary of the method: as §1

SMILES | EC50 (Rattus norvegicus) [nM] | Ki (Cholecystokinin receptor) [M] | Ki [1] [µM] | EC50 (Cavia porcellus [2]) [µM] | EC50 (Cavia porcellus [3]) [nM]
CCCC[C@H](NC(=O)[C@H](Cc1c[nH]c2ccccc12)NC(=O)[C@@H](CCCCN)NC(=O)[C@H](CCCC)NC(=O)[C@H](Cc1ccc(OS(=O)(=O)O)cc1)NC(=O)[C@H](CC(=O)O)NC(=O)OC(C)(C)C)C(=O)N[C@@H](CC(=O)O)C(=O)N[C@@H](Cc1ccccc1)C(N)=O | 40 | 3e-07 | 0.34 | 15 | > 10000
CCCC[C@H](NC(=O)[C@H](Cc1c[nH]c2ccccc12)NC(=O)[C@@H](CCCCN)NC(=O)[C@H](CCCC)NC(=O)[C@H](Cc1ccc(OS(=O)(=O)O)cc1)NC(=O)[C@H](CC(=O)O)NC(=O)OC(C)(C)C)C(=O)N[C@@H](CC(=O)O)C(N)=O | > 100000 | > 1e-05 | > 10 | > 10 | > 10000
CCCC[C@H](NC(=O)[C@H](Cc1c[nH]c2ccccc12)NC(=O)[C@H]1CCCCNC(=O)C[C@H](NC(=O)OC(C)(C)C)C(=O)N[C@@H](Cc2ccc(OS(=O)(=O)O)cc2)C(=O)N[C@@H](CCCC)C(=O)N1)C(=O)N[C@@H](CC(=O)O)C(N)=O | > 1000 | > 0.00001 | > 10 | > 10 | > 10000
CCCC[C@H](NC(=O)[C@H](Cc1ccc(OS(=O)(=O)O)cc1)NC(=O)OC(C)(C)C)C(=O)NCC(=O)N[C@@H](Cc1c[nH]c2ccccc12)C(=O)N[C@@H](CCCC)C(=O)N[C@@H](CC(=O)O)C(=O)N[C@@H](Cc1ccccc1)C(N)=O (Boc-[sY][Nle]GW[Nle]DF-NH2) | 2.8 | 1.91e-10 |  |  | 3.2
CSCC[C@H](NC(=O)[C@H](Cc1ccc(OS(=O)(=O)O)cc1)NC(=O)[C@@H](N)CC(=O)O)C(=O)NCC(=O)N[C@@H](Cc1c[nH]c2ccccc12)C(=O)N[C@@H](CCSC)C(=O)N[C@@H](CC(=O)O)C(=O)N[C@@H](Cc1ccccc1)C(N)=O [SINCALIDE] | 1 | 4.91e-10 |  |  | 2
